Results published in ChEMBL document CHEMBL1649091, “Flavonoids with an oligopolysulfated moiety: a new class of anticoagulant agents” (J Med Chem, 2011).
Active and inactive are the calls of the source. No cut-off for these calls is given here.

Columns and labels:
Blood [1] = assay: Anticoagulant activity in human whole blood assessed as clotting formation time at 6.25 x 10^-4M by thromboelastography in presence of extrinsic activators; type: functional
Method in brief: (§1)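 Citrated whole blood from healthy donors (1:9 citrate), run within 5 h on a ROTEM analyzer. Compound in saline diluted 1:16 into blood to the final concentration stated; saline control. Intrinsic (InTEM) or extrinsic (ExTEM) activator added. Clot monitored at 37 °C in an oscillating cup-and-pin system for up to 60 min, giving R, K, angle and MA.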

Blood [2] = assay: Anticoagulant activity in human whole blood assessed as alpha angle at 6.25 x 10^-4M by thromboelastography in presence of extrinsic activators; type: functional; method in brief: as §1
[3] = Stability of the compound in human plasma assessed as compound remaining after 3 hrs; type: ADME, cell-free; details: read-out: Activity
Method in brief: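 Compound at 25 µM final in human plasma diluted 1:1 with PBS pH 7.4, shaken at 37 °C for 180 min. Time-zero and 180-min samples quenched with TBA buffer and cold acetonitrile, then centrifuged. Supernatant dried, redissolved and analysed by HPLC. Three independent samples per time point.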

[4] = molecular target: T1, Coagulation factor X/antithrombin III (Homo sapiens) (UniProt P01008+P00742); assay: Inhibition of human antithrombin 3/factor 10a assessed as 125 x 10^-6M CBS31.39 substrate hydrolysis at 0.5 x 10^-3M; type: protein-complex assay
[5] = molecular target: Coagulation factor X (Homo sapiens) (UniProt P00742); assay: Inhibition of human factor 10a assessed as 25 x 10^-6M chromogenic TH substrate hydrolysis at 1 x 10^-3M
Method in brief: (§2)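 Direct FXa test, with buffer in place of ATIII: compound in water in 50 mM Tris/HCl pH 8.3, 227 mM NaCl, 0.1% BSA, 10 min at 37 °C. Human FXa (0.5 U/mL final) added for 10 min, then CBS 31.39 (25 or 125 × 10^-6 M). Read at 405 nm every 12 s for 20 min. Percent inhibition from initial slope against water control, Michaelis-Menten fit.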

[6] = molecular target: Coagulation factor X (Homo sapiens) (UniProt P00742); assay: Inhibition of human factor 10a assessed as 125 x 10^-6M chromogenic TH substrate hydrolysis at 2 x 10^-3M; method in brief: as §2
[7] = molecular target: T1, Coagulation factor X/antithrombin III (Homo sapiens); assay: Inhibition of human antithrombin 3/factor 10a assessed as 125 x 10^-6M CBS31.39 substrate hydrolysis at 2 x 10^-3M; type: protein-complex assay
[8] = molecular target: Coagulation factor X (Homo sapiens) (UniProt P00742); assay: Inhibition of human factor 10a assessed as 25 x 10^-6M chromogenic TH substrate hydrolysis at 0.5 x 10^-3M; method in brief: as §2
[9] = molecular target: T1, Coagulation factor X/antithrombin III (Homo sapiens); assay: Inhibition of human antithrombin 3/factor 10a assessed as 25 x 10^-6M CBS31.39 substrate hydrolysis at 1 x 10^-3M; type: protein-complex assay
Mus musculus [10] = assay: Hepatotoxicity in mouse liver assessed as change in plasma GOT/GPT level at 150 umol/kg, ip; type: toxicity, organism-based; details: in vivo
Method in brief: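 Male CD1 mice (30-35 g), compound in saline ip at 150 µmol/kg. Portal vein citrated blood taken at 30, 60 and 120 min. GOT and GPT (U/L) measured in platelet-poor plasma on an automated chemistry analyzer. Four independent experiments, mean ± SEM.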

Blood [11] = assay: Anticoagulant activity in human whole blood assessed as clotting time at 6.25 x 10^-4M by thromboelastography in presence of extrinsic activators; type: functional; method in brief: as §1
[12] = Antiplatelet activity against collagen EPI-induced human platelet aggregation assessed as closure time at 6.25 x 10^-4M; type: functional
Method in brief: (§3)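 Compound solution added to citrated human whole blood (125 µL into 1875 µL) to the final concentration stated, then run on a PFA-100 in collagen/ADP and collagen/epinephrine cartridges. Closure time is the time until platelets occlude the membrane aperture, in seconds. Mean ± SEM of three independent experiments.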

[13] = Anticoagulant activity in human plasma assessed as concentration required to double activated partial prothrombin time; type: functional
Method in brief: (§4)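 Citrated pooled normal human plasma mixed 1:1 with compound in water (final 5 × 10-3 to 0.05 × 10^-3 M) and held 2 min at 37 °C. APTT: reagent added, 6 min at 37 °C, then 25 mmol/L CaCl2. PT: prewarmed PT reagent. TT: prewarmed thrombin (100 U/mL). Clotting read on a coagulometer, duplicate, three days (n = 6). Doubling concentration taken from linear regression of each concentration-response curve.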

[14] = molecular target: T1, Coagulation factor X/antithrombin III (Homo sapiens); assay: Inhibition of human antithrombin 3/factor 10a assessed as 25 x 10^-6M CBS31.39 substrate hydrolysis at 2 x 10^-3M; type: protein-complex assay
[15] = (§5) Anticoagulant activity in human plasma assessed as concentration required to double thrombin time; type: functional; method in brief: as §4
[16] = Anticoagulant activity in human plasma assessed as concentration required to double prothrombin time; type: functional; method in brief: as §4
Blood [17] = assay: Anticoagulant activity in human whole blood assessed as maximum amplitude at 6.25 x 10^-4M by thromboelastography in presence of intrinsic activators; type: functional; method in brief: as §1
[18] = molecular target: Coagulation factor X (Homo sapiens) (UniProt P00742); assay: Inhibition of human factor 10a assessed as 125 x 10^-6M chromogenic TH substrate hydrolysis at 0.5 x 10^-3M; method in brief: as §2
Blood [19] = assay: Anticoagulant activity in human whole blood assessed as maximum amplitude at 6.25 x 10^-4M by thromboelastography in presence of extrinsic activators; type: functional; method in brief: as §1
Blood [20] = assay: Anticoagulant activity in human whole blood assessed as alpha angle at 6.25 x 10^-4M by thromboelastography in presence of intrinsic activators; type: functional; method in brief: as §1
[21] = Antiplatelet activity against collagen ADP-induced human platelet aggregation assessed as closure time at 6.25 x 10^-4M; type: functional; method in brief: as §3
[22] = molecular target: T1, Coagulation factor X/antithrombin III (Homo sapiens); assay: Inhibition of human antithrombin 3/factor 10a assessed as 125 x 10^-6M CBS31.39 substrate hydrolysis at 1 x 10^-3M; type: protein-complex assay
Blood [23] = assay: Anticoagulant activity in human whole blood assessed as clotting time at 6.25 x 10^-4M by thromboelastography in presence of intrinsic activators; type: functional; method in brief: as §1
[24] = molecular target: T1, Coagulation factor X/antithrombin III (Homo sapiens); assay: Inhibition of human antithrombin 3/factor 10a assessed as 25 x 10^-6M CBS31.39 substrate hydrolysis at 0.5 x 10^-3M; type: protein-complex assay
[25] = molecular target: Prothrombin (Homo sapiens) (UniProt P00734); assay: Inhibition of human thrombin
Method in brief: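 Direct thrombin assay without ATIII: compound in water in 50 mM Tris/HCl pH 8.3, 227 mM NaCl, 0.1% BSA, 10 min at 37 °C. Human thrombin (0.06 U/mL final) added for 10 min, then Chromozym TH (178 × 10^-6 M). Read at 405 nm every 12 s for 20 min. Percent inhibition from initial slope against water control. Duplicates on ≥3 days.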

Blood [26] = assay: Anticoagulant activity in human whole blood assessed as clotting formation time at 6.25 x 10^-4M by thromboelastography in presence of intrinsic activators; type: functional; method in brief: as §1
Mus musculus [27] = assay: Anticoagulant activity in mouse assessed as increase in activated partial prothrombin time at 150 umol/kg, ip relative to control; type: functional
Method in brief: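 Adult male CD1 mice (30-35 g) given compound in saline ip at 150 µmol/kg, fasted on the day. Citrated portal vein blood taken at 30, 60 and 120 min. APTT measured in platelet-poor plasma. Expressed as ratio to saline-treated mice, mean ± SEM of three experiments.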

[28] = molecular target: Coagulation factor X (Homo sapiens) (UniProt P00742); assay: Inhibition of human factor 10a assessed as 125 x 10^-6M chromogenic TH substrate hydrolysis at 1 x 10^-3M; method in brief: as §2
Plasma [29] = assay: Anticoagulant activity in human plasma assessed as increase in thrombin time at 0.5 x 10^-3M relative to control; type: functional, cell-free
Method in brief: (§6)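 Citrated pooled normal human plasma, 1:1 with compound in water (water control), held 2 min at 37 °C before coagulometer reading. APTT: reagent, 6 min at 37 °C, then 25 mmol/L CaCl2. PT: prewarmed reagent. TT: prewarmed 100 U/mL thrombin. Ratio is clotting time with compound over time with water. Duplicates repeated on three days (n = 6).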

Plasma [30] = assay: Anticoagulant activity in human plasma assessed as increase in thrombin time at 5 x 10^-3M relative to control; type: functional, cell-free; method in brief: as §6
Plasma [31] = assay: Anticoagulant activity in human plasma assessed as increase in activated partial prothrombin time at 0.5 x 10^-3M relative to control; type: functional; method in brief: as §6
Plasma [32] = assay: Anticoagulant activity in human plasma assessed as increase in prothrombin time at 0.5 x 10^-3M relative to control; type: functional; method in brief: as §6
Homo sapiens = organism: Homo sapiens; assay: as §5; type: functional; method in brief: as §4
[33] = molecular target: Coagulation factor X (Homo sapiens) (UniProt P00742); assay: Inhibition of human factor 10a assessed as 25 x 10^-6M chromogenic TH substrate hydrolysis at 2 x 10^-3M; method in brief: as §2
Plasma [34] = assay: Anticoagulant activity in human plasma assessed as increase in prothrombin time at 5 x 10^-3M relative to control; type: functional; method in brief: as §6
Plasma [35] = assay: Anticoagulant activity in human plasma assessed as increase in activated partial prothrombin time at 5 x 10^-3M relative to control; type: functional; method in brief: as §6

Sequence of Coagulation factor X (Homo sapiens) (P00742 41-179 limits assumed): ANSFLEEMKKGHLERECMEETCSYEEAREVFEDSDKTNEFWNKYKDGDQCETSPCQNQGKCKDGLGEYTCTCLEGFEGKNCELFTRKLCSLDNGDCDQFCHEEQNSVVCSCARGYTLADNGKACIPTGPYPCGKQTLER
Sequence of Coagulation factor X (Homo sapiens) (P00742 235-488 limits assumed): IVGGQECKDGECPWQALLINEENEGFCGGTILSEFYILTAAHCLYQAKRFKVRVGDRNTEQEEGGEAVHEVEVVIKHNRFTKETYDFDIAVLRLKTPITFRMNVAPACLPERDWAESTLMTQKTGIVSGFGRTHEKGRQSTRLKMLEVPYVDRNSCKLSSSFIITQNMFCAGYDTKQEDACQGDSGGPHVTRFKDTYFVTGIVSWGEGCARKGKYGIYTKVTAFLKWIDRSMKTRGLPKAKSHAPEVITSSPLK

| inhibition [4] | inhibition [5] | inhibition [6] | inhibition [7] | inhibition [8] | inhibition [9] | inhibition [14] | inhibition [18] | inhibition [22] | Compound | Time (Blood [1]) | Activity (Blood [2]) | Time (Blood [11]) | Time [12] | 2aPTT [13] | 2PT [16] | Activity (Blood [17]) | Activity (Blood [19]) | Activity (Blood [20]) | Time [21] | Time (Blood [23]) | also measured |
| --- | --- | --- | --- | --- | --- | --- | --- | --- | --- | --- | --- | --- | --- | --- | --- | --- | --- | --- | --- | --- | --- |
| 28.9% | inactive | 23.4% | 50.7% | inactive | 22.6% | 43.7% | inactive | 38.7% | COc1ccc(-c2cc(=O)c3c(O)cc(O[C@@H]4O[C@H](CO[C@@H]5O[C@@H](C)[C@H](OS(=O)(=O)O)[C@@H](OS(=O)(=O)O)[C@H]5OS(=O)(=O)O)[C@@H](OS(=O)(=O)O)[C@H](OS(=O)(=O)O)[C@H]4OS(=O)(=O)O)cc3o2)cc1O | 150 s | 68 degree | 49 s | 171 s | 435 µM | 2230 µM | 45 mm | 54 mm | 57 degree | 162 s | 267 s | remaining at 3 h [3]: 95%; Activity (Mus musculus [10]): Non-toxic; Activity [15]: > 5000 µM; inhibition [24]: inactive; inhibition [25]: inactive; Time (Blood [26]): 229 s; fold change (FC) (Mus musculus [27]): 1.5; inhibition [28]: inactive |
| – | – | – | – | – | – | – | – | – | COc1ccc(-c2cc(=O)c3c(O)cc(OS(=O)(=O)O)cc3o2)cc1OS(=O)(=O)O | – | – | – | – | – | – | – | – | – | – | – | Activity (Plasma [29]): inactive; Activity (Plasma [30]): inactive; fold change (FC) (Plasma [31]): 1.65; fold change (FC) (Plasma [32]): 1.1 |
| 39.7% | inactive | inactive | 58.1% | inactive | 40.2% | 49.6% | inactive | 46.2% | COc1ccc([C@@H]2CC(=O)c3c(O)cc(O[C@@H]4O[C@H](CO[C@@H]5O[C@@H](C)[C@H](OS(=O)(=O)O)[C@@H](OS(=O)(=O)O)[C@H]5OS(=O)(=O)O)[C@@H](OS(=O)(=O)O)[C@H](OS(=O)(=O)O)[C@H]4OS(=O)(=O)O)cc3O2)cc1O | 116 s | 70 degree | 59 s | 167 s | 413 µM | 3620 µM | 40 mm | 59 mm | 57 degree | 139 s | 300 s | Activity (Homo sapiens): inactive; inhibition [24]: 30.5%; inhibition [25]: inactive; inhibition [33]: inactive; Time (Blood [26]): 214 s; inhibition [28]: inactive |
| – | – | – | – | – | – | – | – | – | COc1ccc([C@@H]2CC(=O)c3c(O)cc(OS(=O)(=O)O)cc3O2)cc1OS(=O)(=O)O [HESPERETIN 3',7-O-DISULFATE] | – | – | – | – | – | – | – | – | – | – | – | fold change (FC) (Plasma [34]): 1.2; fold change (FC) (Plasma [35]): 1.1; Activity (Plasma [29]): inactive; Activity (Plasma [30]): inactive |
| 20.3% | 41.9% | 53.3% | 33.6% | 25.7% | 47.6% | 56% | inactive | 24.8% | C[C@H]1O[C@@H](OC[C@@H]2O[C@H](Oc3c(-c4ccc(OCCOS(=O)(=O)O)c(OCCOS(=O)(=O)O)c4)oc4cc(OCCOS(=O)(=O)O)cc(O)c4c3=O)[C@@H](OS(=O)(=O)O)[C@H](OS(=O)(=O)O)[C@H]2OS(=O)(=O)O)[C@@H](OS(=O)(=O)O)[C@@H](OS(=O)(=O)O)[C@@H]1OS(=O)(=O)O | 111 s | 69 degree | 105 s | >300 s | 145 µM | 835 µM | 64 mm | 61 mm | 67 degree | 204 s | 560 s | Activity [15]: 867 µM; inhibition [24]: 28.1%; inhibition [25]: inactive; Time (Blood [26]): 122 s; inhibition [28]: 38.8% |
